Measurements: ChEMBL document CHEMBL4680084, “New β-Lactam Derivatives Modulate Cell Adhesion and Signaling Mediated by RGD-Binding and Leukocyte Integrins” (J Med Chem, 2016)
Calls of active or inactive are those of the source. The calls are words filed in the database; no cut-off is given here.

How the values were obtained:
[1] = biological target: T1, Integrin alpha-IIb/beta-3 (Homo sapiens, UniProt P05106+P08514); assay: Agonist activity at alpha2bbeta3 in human K562 cells assessed as increase in cell adhesion to fibrinogen pre-incubated for 30 mins and further incubated for 1 hr in presence of alpha2bbeta3 antagonist Tirofiban by nitrophenyl-N-acetyl-beta-D-glucosaminide substrate based chromogenic assay; settings: time 90.0 min
Integrin alpha-V/beta-3 [2] = biological target: T2, Integrin alpha-V/beta-3 (Homo sapiens, UniProt P05106+P06756); assay: Inhibition of fibronectin binding to human recombinant alphaVbeta3 expressed in HEK293 cells incubated for 1 hr by […] competitive solid-phase binding assay; format: cell-based
Integrin alpha-V/beta-6 [3] = biological target: T3, Integrin alpha-V/beta-6 (Homo sapiens, UniProt P06756+P18564); assay: Antagonist activity at alphaVbeta6 in human HT-29 cells assessed as reduction in cell adhesion to fibronectin pre-incubated for 30 mins before fibronectin and further incubated for 1 hr by nitrophenyl-N-acetyl-beta-D-glucosaminide substrate based chromogenic assay
How it was run: (§1)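 Compound or methanol vehicle pre-incubated with cells for 30 min at room temperature. Cells then plated on wells coated overnight at 4 °C with fibronectin 10 µg/mL (SK-MEL-24, K562, HT-29) or fibrinogen 10 µg/mL (MCF7, HEL). Seeding was 50,000 cells/well, or 100000 for HEL. Adhesion ran 1 h at room temperature. Wells washed with 1% BSA/PBS. Quadruplicate, at least three repeats.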

Integrin alpha-5/beta-1 [4] = biological target: T4, Integrin alpha-5/beta-1 (Homo sapiens, UniProt P05556+P08648); assay: Agonist activity at alpha5beta1 in human K562 cells assessed as assessed as increase in ERK1/2 phosphorylation at 1 to 100 nM by Western blot analysis; format: cell-based; settings: filed as agonist, dose 1-100 nM
HEL = assay: Toxicity in human HEL cells assessed as induction of cell necrosis and/or apoptosis incubated for 3 hrs by annexin V-PE and 7-AAD staining based by flow cytometry
How it was run: (§2)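 After 3 h incubation, cells resuspended in complete medium and stained with annexin V-PE/7-AAD reagent for 20 min at room temperature in the dark. Flow cytometry sorted cells into viable, early apoptotic and late apoptotic/necrotic populations.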

Integrin alpha-V/beta-6 [5] = biological target: T3, Integrin alpha-V/beta-6; assay: Agonist activity at alphaVbeta6 in human HT-29 cells assessed as increase in cell adhesion to fibronectin pre-incubated for 30 mins before fibronectin and further incubated for 1 hr by nitrophenyl-N-acetyl-beta-D-glucosaminide substrate based chromogenic assay
How it was run: as §1, with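 “BSA/PBS. Adherent cells read by hexosaminidase substrate, absorbance 405 nm.” for “BSA/PBS.”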

Integrin alpha-5/beta-1 [6] = biological target: T4, Integrin alpha-5/beta-1; assay: Agonist activity at alpha5beta1 in human K562 cells assessed as increase in cell adhesion to fibronectin at 10 ug/ml pre-incubated for 30 mins and further incubated for 1 hr in presence of integrin antagonist c(-RGDfV) by nitrophenyl-N-acetyl-beta-D-glucosaminide substrate based chromogenic assay; settings: dose 10.0 µg/ml, time 90.0 min
How it was run: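 Agonist-coated wells (10 µg/mL in methanol). Cells pre-treated 10 min before plating with neutralizing anti-α5, anti-αv or anti-α4 antibody (10 µg/mL), or pre-incubated with c(-RGDfV) (1 µM). K562 plated at 50,000/well and Jurkat E6.1 at 500,000/well. Adhesion quantified as in the standard assay.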

[7] = biological target: Integrin alpha-L/beta-2 (LFA-1) (Homo sapiens, UniProt P05107+P20701); assay: Antagonist activity at alphaLbeta2 in human Jurkat E6.1 cells assessed as reduction in cell adhesion to ICAM1 pre-incubated for 30 mins before ICAM1 and further incubated for 30 mins by […]; format: cell-based
How it was run: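 Jurkat E6.1 cells labelled with CellTracker green CMFDA (12.5 µM, 30 min, 37 °C), washed, then pre-incubated 30 min at 37 °C with compound or methanol. Plated at 500,000/well on VCAM-1 (α4β1) or ICAM-1 (αLβ2) coated wells (5 µg/mL) for 30 min at 37 °C. Cells lysed in 0.5% Triton X-100; fluorescence read Ex485/Em535. Quadruplicate, at least three repeats.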

Integrin alpha-V/beta-5 [8] = biological target: T5, Integrin alpha-V/beta-5 (Homo sapiens, UniProt P06756+P18084); assay: Agonist activity at alphaVbeta5 in human MCF7 cells assessed as increase in cell adhesion to fibrinogen pre-incubated for 30 mins before fibrinogen and further incubated for 1 hr by nitrophenyl-N-acetyl-beta-D-glucosaminide substrate based chromogenic assay
How it was run: as §1, with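 “BSA/PBS. Adherent cells read by hexosaminidase substrate, absorbance 405 nm.” for “BSA/PBS.”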

[9] = biological target: T1, Integrin alpha-IIb/beta-3; assay: Agonist activity at alpha2bbeta3 in human HEL cells assessed as increase in cell adhesion to fibrinogen pre-incubated for 30 mins before fibrinogen and further incubated for 1 hr by nitrophenyl-N-acetyl-beta-D-glucosaminide substrate based chromogenic assay; how it was run: as §1
K562 = assay: Toxicity in human K562 cells assessed as induction of cell necrosis and/or apoptosis incubated for 3 hrs by annexin V-PE and 7-AAD staining based by flow cytometry; settings: k562, 3 h; how it was run: as §2
Integrin alpha-V/beta-6 [10] = biological target: T3, Integrin alpha-V/beta-6; assay: Inhibition of fibronectin binding to alphaVbeta6 isolated form human HT-29 cells incubated for 1 hr by […] competitive solid-phase binding assay; format: tissue-based
Integrin alpha-5/beta-1 [11] = biological target: T4, Integrin alpha-5/beta-1; assay: Agonist activity at alpha5beta1 in human K562 cells assessed as increase in cell adhesion to fibronectin pre-incubated for 30 mins before fibronectin and further incubated for 1 hr by nitrophenyl-N-acetyl-beta-D-glucosaminide substrate based chromogenic assay
How it was run: as §1, with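 “BSA/PBS. Adherent cells read by hexosaminidase substrate, absorbance 405 nm.” for “BSA/PBS.”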

Integrin alpha-4/beta-1 = Integrin alpha-4/beta-1 (Homo sapiens, UniProt P05556+P13612); assay: Antagonist activity at alpha4beta1 in human Jurkat E6.1 cells assessed as reduction in cell adhesion to VCAM1 pre-incubated for 30 mins before VCAM1 and further incubated for 30 mins by […]; format: cell-based
[12] = biological target: T1, Integrin alpha-IIb/beta-3; assay: Antagonist activity at alpha2bbeta3 in human HEL cells assessed as reduction in cell adhesion to fibrinogen pre-incubated for 30 mins before fibrinogen and further incubated for 1 hr by nitrophenyl-N-acetyl-beta-D-glucosaminide substrate based chromogenic assay; how it was run: as §1
Integrin alpha-V/beta-3 [13] = biological target: T2, Integrin alpha-V/beta-3; assay: Antagonist activity at alphaVbeta3 in human SK-MEL-24 cells assessed as reduction in cell adhesion to fibronectin pre-incubated for 30 mins before fibronectin and further incubated for 1 hr by nitrophenyl-N-acetyl-beta-D-glucosaminide substrate based chromogenic assay; how it was run: as §1
Integrin alpha-V/beta-5 [14] = biological target: T5, Integrin alpha-V/beta-5; assay: Inhibition of fibrinogen binding to alphaVbeta5 isolated form human mCf7 cells incubated for 1 hr by […] competitive solid-phase binding assay
Integrin alpha-V/beta-5 [15] = biological target: T5, Integrin alpha-V/beta-5; assay: Antagonist activity at alphaVbeta5 in human MCF7 cells assessed as reduction in cell adhesion to fibrinogen pre-incubated for 30 mins before fibrinogen and further incubated for 1 hr by nitrophenyl-N-acetyl-beta-D-glucosaminide substrate based chromogenic assay; how it was run: as §1
Integrin alpha-5/beta-1 [16] = biological target: T4, Integrin alpha-5/beta-1; assay: Agonist activity at alpha5beta1 in human K562 cells assessed as increase in cell adhesion to fibronectin pre-incubated for 30 mins and further incubated for 1 hr by nitrophenyl-N-acetyl-beta-D-glucosaminide substrate based chromogenic assay; settings: filed as agonist, time 90.0 min
How it was run: as §1, with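 “BSA/PBS. Adherent cells read by hexosaminidase substrate, absorbance 405 nm.” for “BSA/PBS.”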

MCF7 = assay: Toxicity in human MCF7 cells assessed as induction of cell necrosis and/or apoptosis incubated for 3 hrs by annexin V-PE and 7-AAD staining based by flow cytometry; settings: mcf7, 3 h; how it was run: as §2

| Structure (SMILES) | Activity ([1]; filed as agonist) | IC50 (Integrin alpha-V/beta-3 [2]) | IC50 (Integrin alpha-V/beta-6 [3]) | Activity (Integrin alpha-5/beta-1 [4]) | Activity (HEL) | EC50 (Integrin alpha-V/beta-6 [5]) | Activity (Integrin alpha-5/beta-1 [6]; filed as agonist) | IC50 [7] | EC50 (Integrin alpha-V/beta-5 [8]) | EC50 [9] | Activity (K562) | IC50 (Integrin alpha-V/beta-6 [10]) | EC50 (Integrin alpha-5/beta-1 [11]) | IC50 (Integrin alpha-4/beta-1) | IC50 [12] | IC50 (Integrin alpha-V/beta-3 [13]) | IC50 (Integrin alpha-V/beta-5 [14]) | IC50 (Integrin alpha-V/beta-5 [15]) | Activity (Integrin alpha-5/beta-1 [16]) | Activity (MCF7) | other results |
| --- | --- | --- | --- | --- | --- | --- | --- | --- | --- | --- | --- | --- | --- | --- | --- | --- | --- | --- | --- | --- | --- |
| Cc1ccccc1NC(=O)N1C(=O)CC1CC(=O)NCC(=O)O (stereo not given) | Active | > 1000 nM | > 5 µM | Dose-dependent effect | Non-Toxic | > 5 µM | Active | > 5000 nM | > 5 µM | > 5 µM | Non-Toxic | > 1000 nM | 9.9 nM | > 5000 nM | > 5 µM | > 5000 nM | > 1000 nM | > 5 µM | Dose-dependent effect | Non-Toxic |  |
| NCc1ccc(NC(=O)N2C(=O)CC2CC(=O)NCCC(=O)O)cc1.O=C(O)C(F)(F)F (stereo not given) |  | > 1000 nM | > 5 µM | Dose-dependent effect | Non-Toxic | > 5 µM | Active | > 5000 nM | > 5 µM | 1.56 µM | Non-Toxic | > 1000 nM | 6.7 nM | > 5000 nM | 1.56 µM | > 5000 nM | > 1000 nM | > 5 µM | Dose-dependent effect | Non-Toxic | Activity [1]: inactive |
| Nc1ccc(CNC(=O)N2C(=O)CC2CC(=O)O)cc1.O=C(O)C(F)(F)F (stereo not given) | Active | 9.9 nM | > 5 µM | Active | Non-Toxic | > 5 µM |  | 0.39 nM | > 5 µM | > 5 µM | Non-Toxic | > 1000 nM | 44.5 nM | 574 nM | > 5 µM | 71.7 nM | > 1000 nM | > 5 µM | Dose-dependent effect | Non-Toxic | Activity (Integrin alpha-5/beta-1 [6]): inactive |
